Screens (PubChem)
FXIa inh: human FXIa protease inhibitors, primary screen, biochemical, 1536-well; AID 798, 2007; inhibition, % at 5 µM; purified FXIa, Boc-Glu-Ala-Arg-AMC fluorogenic substrate; 0.14% of 220,000 active;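 active means inhibition of at least 40%; inactive means inhibition below 40%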;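 further: fluorescence of freed AMC excited at 355 nm; 0% = enzyme without compound and 100% = no enzyme blank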
FXIIa inh 1536: human FXIIa protease inhibitors, primary screen, biochemical, 1536-well; inhibition, % at 5 µM; AID 800, 2007; 0.3% of 220,000 active; Coagulation factor XII (Homo sapiens), P00748; purified FXIIa, Boc-QGR-AMC fluorogenic substrate, 2 h; in the data active means inhibition above about 40%;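 further: 0% = enzyme with no compound and 100% = blank without enzyme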
Wee1 stabilizer: Wee1 degradation inhibitors, primary screen, cell-based, HeLa, Wee1K328M-luciferase, luminescence; Wee1-like protein kinase (Homo sapiens), P30291; HeLa Luc-Wee1K328M stability; 100% = proteasome inhibitor MG132 effect; reporter increase, % at 5 µM; 1.2% of 220,000 active; AID 1321, 2008;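 active means activation above the mean of all tested compounds plus 3 SD, set per screening run, cut at about 8.8% in these data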;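 further: cells exposed to compound for 20 h before luminescence read; 0% = DMSO alone and 100% = MG132 at 30 µM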
Thrombin inh: human alpha-thrombin inhibitors, primary screen, counter-screen for coagulation protease inhibitor project, biochemical, 1536-well, fluorogenic AMC substrate | Prothrombin (Homo sapiens), P00734 | Boc-VPR-AMC fluorogenic substrate cleavage | inhibition, % at 5 µM | 0.26% of 220,000 active | AID 1046, 2008;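 active means inhibition at or above 40%; inactive means inhibition below 40%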;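 further: 0% = enzyme with no compound and 100% = wells without enzyme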
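System – human alpha-thrombin protein · Reagent – Boc-VPR-AMC substrate, 15 µM final · Compound – 5 µM single dose in 0.2% DMSO · Schedule – reaction at room temperature · Technique – AMC fluorescence at 355 nm excitation and 460 nm emission · Read-out basis – % inhibition relative to enzyme controls and enzyme-free blanks · Control set – no-compound enzyme wells and no-enzyme blanks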
KLK5 inh: human KLK5 protease inhibitors, primary screen, biochemical, 1536-well | Kallikrein-5 (Homo sapiens), Q9Y337 | recombinant hK5, fluorogenic AMC substrate cleavage | inhibition, % at 5 µM | 0.59% of 210,000 active;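 active means inhibition of 40% or more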;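 further: 0% = enzyme controls without compound and 100% = no-enzyme blanks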
Target sequence (Q9Y337 67-293 limits assumed): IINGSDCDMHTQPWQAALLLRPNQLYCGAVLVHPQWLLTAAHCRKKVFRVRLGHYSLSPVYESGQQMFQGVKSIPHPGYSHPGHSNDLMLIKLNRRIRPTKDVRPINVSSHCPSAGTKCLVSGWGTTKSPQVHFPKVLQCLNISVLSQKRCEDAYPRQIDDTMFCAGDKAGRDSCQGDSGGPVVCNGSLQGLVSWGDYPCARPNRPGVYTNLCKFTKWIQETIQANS
Wee1 degr conf: Wee1 degradation inhibitors, confirmation, cell-based, HeLa, Wee1K328M-luciferase, luminescence, triplicate; 4% of 1,100 active; HeLa Luc-Wee1K328M degradation; vehicle 0%, proteasome-blocked wells 100%; activation, % at 5 µM; shares compounds with Wee1 stabilizer; in the data active means activation above about 8.9%
* = called active by the depositor; · = no result given. Most compounds without a hit are left out; they make up all but 2.2% or so of the library.

SMILES	FXIa inh	FXIIa inh 1536	Wee1 stabilizer	Thrombin inh	KLK5 inh	Wee1 degr conf
COc1cc(OC)cc(C(=O)NC(=S)NCc2ccco2)c1	1	16	-2	0	-4	·
O=C(c1ccc(Cl)cc1)C1CCCN(C(=O)c2csnn2)C1 (stereo not given)	-5	3	16*	0	·	0
CN(CC(=O)N1CCc2ccccc21)S(=O)(=O)c1cccs1	2	7	14*	1	2	4
O=C(Nc1ccc(O)cc1)c1c(O)c2c([nH]c1=O)CCCC2	-5	·	14*	-11	-4	6
COc1ccc(-c2nc(CCl)cs2)cc1	-4	2	12*	-7	-4	3
CC(C)CC1c2[nH]c3ccccc3c2CCN1C(=O)c1cnccn1 (stereo not given)	-4	1	19*	-10	·	1
Cn1c(=NC(=O)c2ccccc2[N+](=O)[O-])sc2cccc(F)c21	5	9	17*	0	1	0
N#CCN1CCC(c2cc(-c3ccco3)n[nH]2)CC1	-5	2	1	7	-4	·
Cc1csc(NC(=O)c2ccco2)c1C(=O)c1ccccc1	-1	8	12*	-10	1	1
O=C(CNCC1(N2CCOCC2)CCCCC1)Nc1ccc(Cl)cc1	-1	4	19*	-4	7	0
CCOC(=O)c1c(NC(=O)CSc2nc3cc(Cl)ccc3s2)sc(C(C)=O)c1C	7	12	2	-1	-23	·
Cc1nn(C)c(Cl)c1S(=O)(=O)N1CCC(CO)(CCc2ccccc2)CC1	-6	4	-5	1	8	·
O=C1CCCCC/C1=N/Nc1ccc(OCc2ccccc2)cc1	3	6	5	0	4	·
CCNC(=S)N1CCN(CC(=O)Nc2ccc(OC)cc2)CC1	-2	8	12*	-2	-2	-1
CCC(C)(C)NC(=O)C(c1ccncc1)N(C(=O)Cn1nnc2ccccc21)c1cc2c(cc1C(C)=O)OCO2 (stereo not given)	-5	8	14*	-2	-2	3
Cc1ccc2nc(-c3ccc(NC(=O)COC(=O)c4ccc(Br)o4)cc3)sc2c1	-4	8	7	-13	-18	·
Cc1cc(N/N=C/c2ccc(N(C)C)cc2)nc(NCc2ccccc2)n1	0	6	0	-3	1	·
CCc1ccc(NC(=O)Nc2cccc(OC)c2)cc1	-5	3	12*	-1	-3	3
COc1cccc(C(=O)Nc2ccc(-c3nc4ccccc4o3)c(O)c2)c1	3	9	12*	3	-14	2
CCSc1nnc(NC(=O)CSC2=NN3CCCC(=O)N=C3S2)s1	0	7	17*	1	-6	2
O=C(CCSCCc1ccccn1)Nc1c(F)c(F)c(F)c(F)c1F	5	13	4	-1	-24	·
Cc1ccc(C(=O)N/C(=C\c2cccs2)C(=O)NCC2CCCO2)cc1C (stereo not given)	-3	3	2	-10	-17	·
C=CCNCCCOc1ccc(C(C)(C)c2ccccc2)cc1	12	12	13*	0	-5	-1
O=c1c2c(ncn2C2CCCC2)n(Cc2ccccc2)c(=O)n1CCOc1ccccc1	3	3	14*	0	3	1
COc1cc(/C=C/C(=O)OCC(=O)c2c(N)n(C)c(=O)n(C)c2=O)ccc1OCC#N	-7	6	-2	-8	-3	·
SMILES	FXIa inh	FXIIa inh 1536	Wee1 stabilizer	Thrombin inh	KLK5 inh	Wee1 degr conf
COC(=O)c1ccc(NC(=O)CSc2ccccn2)cc1	1	3	15*	-5	-4	0
Cc1ccc(S(=O)(=O)N2CCCOC2CNC(=O)C(=O)NCc2cccs2)cc1 (stereo not given)	-7	3	3	-4	-2	·
Cc1cc(-c2nn(-c3ccccc3F)cc2CN(C)CC(O)CO)c(C)s1 (stereo not given)	1	5	13*	1	·	2
Oc1cccc2ccc[n+](CC(O)Cn3c4ccccc4c4ccccc43)c12 (stereo not given)	19	21	18*	-5	-25	-1
Cn1c(O)c(C2=c3ccccc3=NC2=O)sc1=Nc1ccc(Cl)cc1	4	7	13*	1	-2	3
CCCCNc1c2c(nc3c(-c4ccccc4)c(C)nn13)CCC2	-6	9	13*	-3	3	2
COc1ccc(C(=O)O)cc1S(N)(=O)=O	-5	5	2	-2	-4	·
CC(C)CCNC(=O)c1cc(-c2ccncc2)nc2ccc(S(=O)(=O)N3CCOCC3)cc12	5	14	11*	-2	-9	1
CCC(C)(C(=O)NC1CCCCC1)N(Cc1cccs1)C(=O)Cc1cccs1 (stereo not given)	-10	-17	0	-8	-14	·
O=c1ccn(-c2cccc(C(F)(F)F)c2)nc1-c1ccn(-c2cccc(Cl)c2)n1	0	6	0	-1	-1	·
O=c1oc(Nc2cccc(Cl)c2)nc2ccccc12	-5	-2	-1	-5	-14	·
Cc1ccsc1/C=C1/CN(C)Cc2c1nc1ccccc1c2C(=O)O	8	3	11*	-3	-2	-1
CC1CCN(c2ccc(C(=O)NCc3ccco3)cc2[N+](=O)[O-])CC1	-7	0	1	0	-11	·
CCS(=O)(=O)c1ccc2oc(SCC(=O)N3CCCCC3)nc2c1	-2	3	-4	-3	-2	·
O=C(NCCc1ccccc1)c1cc(=O)[nH]c2ccccc12	3	6	11*	2	1	2
c1csc(-c2noc(CN3CCN4CCCC4C3)n2)c1 (stereo not given)	4	6	-1	0	·	·
C/C(=N\N1CCN(c2ccccc2)CC1)c1ccncc1	-7	2	0	-6	8	·
COc1cccc(C(=O)NC(=S)NCc2ccco2)c1	3	11	14*	-3	-14	0
CC1CC(C)CN(CC(=O)NC(c2ccccc2)c2ccccc2)C1 (stereo not given)	0	7	12*	-3	2	1
Cc1nc(SCC(=O)Nc2ccc(OCc3ccccc3)cc2)n[nH]1	0	7	2	0	·	·
C=CCOC(=O)C1=C(C)NC(=S)NC1c1cccs1 (stereo not given)	4	8	2	-5	-20	·
CCCC(C)C(=O)OCC(=O)NCc1ccc(OC)c(OC)c1 (stereo not given)	-8	6	14*	-1	-2	-2
